In ChEMBL document CHEMBL4138056, “T- and B-cell immunosuppressive activity of novel α-santonin analogs with humoral and cellular immune response in Balb/c mice” (Medchemcomm, 2017):

Columns and labels:
Murine T-cell line [1] = test: Cytotoxicity against Balb/c mouse T cells assessed as decrease in cell survival at 1 uM by MTT assay; format: cell-based
Outline: (§1)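 Balb/c splenocytes (RBC lysed with tris-ammonium chloride, trypan blue viability) seeded at 1×10^6 cells/mL with Con A or LPS (10 μg/mL each) and test agent at 1, 10 or 100 μM for 48 h at 37 °C, 5% CO2; MTT added for 4 h, formazan dissolved in DMSO, OD 540 nm. Cytotoxicity scored +/−; triplicate, three separate experiments.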

B-cell line [2] = test: Immunosuppressive activity in Balb/c mouse B cells assessed as inhibition of LPS-induced cell proliferation at 1 uM after 48 hrs by MTT assay relative to control; format: functional
Outline: (§2)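 Balb/c spleen single-cell suspension, RBCs lysed with tris-ammonium chloride, viability by trypan blue; 1×10^6 cells/mL stimulated with LPS (10 μg/mL) for B cells, test agent 1, 10 or 100 μM, 48 h at 37 °C, 5% CO2. MTT 4 h, DMSO solubilization, OD 540 nm; % change vs mitogen control; triplicate, three separate experiments.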

B-cell line [3] = test: Cytotoxicity against Balb/c mouse B cells assessed as decrease cell survival at 1 uM by MTT assay; format: cell-based; outline: as §1
B-cell line [4] = test: Cytotoxicity against Balb/c mouse B cells assessed as decrease cell survival at 10 uM by MTT assay; format: cell-based; outline: as §1
Murine T-cell line [5] = test: Cytotoxicity against Balb/c mouse T cells assessed as decrease in cell survival at 10 uM by MTT assay; format: cell-based; outline: as §1
Murine T-cell line [6] = test: Immunosuppressive activity in Balb/c mouse T cells assessed as inhibition of ConA-induced cell proliferation at 10 uM after 48 hrs by MTT assay relative to control
B-cell line [7] = test: Immunosuppressive activity in Balb/c mouse B cells assessed as inhibition of LPS-induced cell proliferation at 100 uM after 48 hrs by MTT assay relative to control; format: functional; outline: as §2
B-cell line [8] = test: Immunosuppressive activity in Balb/c mouse B cells assessed as inhibition of LPS-induced cell proliferation at 10 uM after 48 hrs by MTT assay relative to control; format: functional; outline: as §2
Murine T-cell line [9] = test: Cytotoxicity against Balb/c mouse T cells assessed as decrease in cell survival at 100 uM by MTT assay; format: cell-based; outline: as §1
Murine T-cell line [10] = test: Immunosuppressive activity in Balb/c mouse T cells assessed as inhibition of ConA-induced cell proliferation at 1 uM after 48 hrs by MTT assay relative to control
B-cell line [11] = test: Cytotoxicity against Balb/c mouse B cells assessed as decrease cell survival at 100 uM by MTT assay; format: cell-based; outline: as §1
Murine T-cell line [12] = test: Immunosuppressive activity in Balb/c mouse T cells assessed as inhibition of ConA-induced cell proliferation at 100 uM after 48 hrs by MTT assay relative to control
Murine T-cell line [13] = test: Immunostimulant activity in Balb/c mouse T cells assessed as induction of ConA-induced cell proliferation at 100 uM after 48 hrs by MTT assay relative to control

| Structure (SMILES) | Activity (Murine T-cell line [1]) | inhibition at 1 µM (B-cell line [2]) [%] | Activity (B-cell line [3]) | Activity (B-cell line [4]) | Activity (Murine T-cell line [5]) | inhibition at 10 µM (Murine T-cell line [6]) [%] | inhibition at 100 µM (B-cell line [7]) [%] | inhibition at 10 µM (B-cell line [8]) [%] | Activity (Murine T-cell line [9]) | inhibition at 1 µM (Murine T-cell line [10]) [%] | Activity (B-cell line [11]) | inhibition at 100 µM (Murine T-cell line [12]) [%] | Activity (Murine T-cell line [13]) [%] |
| --- | --- | --- | --- | --- | --- | --- | --- | --- | --- | --- | --- | --- | --- |
| Cc1cc(OCc2ccc(Cl)cc2)c(C)c2c1CC[C@H]1[C@H](C)C(=O)O[C@@H]21 | Non-Toxic | 37 | Non-Toxic | Non-Toxic | Non-Toxic | 33 | 28 | 37 | Toxic | 15 | Toxic | 45 | – |
| COc1ccc(NC(=O)CCC(=O)Oc2cc(C)c3c(c2C)[C@@H]2OC(=O)[C@@H](C)[C@@H]2CC3)cc1 | Non-Toxic | 17.7 | Non-Toxic | Non-Toxic | Non-Toxic | 35 | 68 | 52 | Toxic | 1 | Toxic | 58 | – |
| COc1cc(C)c2c(c1C)[C@@H]1OC(=O)[C@@H](C)[C@@H]1CC2 | Toxic | 42 | Toxic | Toxic | Toxic | 23.2 | 21 | 19.1 | Toxic | 50 | Toxic | 16.1 | – |
| Cc1cc(OC(=O)CCC(=O)Nc2ccccc2Cl)c(C)c2c1CC[C@H]1[C@H](C)C(=O)O[C@@H]21 | Non-Toxic | 27.7 | Non-Toxic | Non-Toxic | Non-Toxic | 45 | 69 | 51 | Non-Toxic | 13 | Non-Toxic | 56 | – |
| CCCCCOc1cc(C)c2c(c1C)[C@@H]1OC(=O)[C@@H](C)[C@@H]1CC2 | Toxic | 29.5 | Toxic | Toxic | Toxic | 33.1 | 9.59 | 32.4 | Toxic | 11.1 | Toxic | 29.4 | – |
| CCCC(=O)Oc1cc(C)c2c(c1C)[C@@H]1OC(=O)[C@@H](C)[C@@H]1CC2 | Non-Toxic | 12.5 | Non-Toxic | Non-Toxic | Non-Toxic | 38 | 69.8 | 35.4 | Non-Toxic | 28.5 | Non-Toxic | 71.9 | – |
| Cc1cc(OC(=O)c2ccccc2)c(C)c2c1CC[C@H]1[C@H](C)C(=O)O[C@@H]21 | Non-Toxic | 18.8 | Non-Toxic | Non-Toxic | Non-Toxic | 39.4 | 17.7 | 43.8 | Non-Toxic | 71.8 | Non-Toxic | – | 23.94 |
| CC(=O)Oc1cc(C)c2c(c1C)[C@@H]1OC(=O)[C@@H](C)[C@@H]1CC2 | Non-Toxic | 51.8 | Non-Toxic | Non-Toxic | Non-Toxic | 45.2 | 68 | 44.3 | Toxic | 39.7 | Toxic | 63 | – |
| Cc1cc(OC(=O)CCC(=O)O)c(C)c2c1CC[C@H]1[C@H](C)C(=O)O[C@@H]21 | Non-Toxic | 33.3 | Non-Toxic | Toxic | Toxic | 53.4 | 5.2 | 42.7 | Toxic | 29.4 | Toxic | 61.7 | – |
